Measurements from ChEMBL document CHEMBL1153725, “Tetrahydroquinoline derivatives as CRTH2 antagonists” (Bioorg Med Chem Lett, 2009).

Assays:
[1] = biological target: T1, Prostaglandin D2 receptor 2 (Homo sapiens, UniProt Q9Y5Y4); test: Displacement of [3H]PGD2 from human CRTH2 receptor expressed in 293 cells by scintillation counting in presence of 0.5% BSA; type: cell-based, HEK293
T1 sequence (Q9Y5Y4 whole entry): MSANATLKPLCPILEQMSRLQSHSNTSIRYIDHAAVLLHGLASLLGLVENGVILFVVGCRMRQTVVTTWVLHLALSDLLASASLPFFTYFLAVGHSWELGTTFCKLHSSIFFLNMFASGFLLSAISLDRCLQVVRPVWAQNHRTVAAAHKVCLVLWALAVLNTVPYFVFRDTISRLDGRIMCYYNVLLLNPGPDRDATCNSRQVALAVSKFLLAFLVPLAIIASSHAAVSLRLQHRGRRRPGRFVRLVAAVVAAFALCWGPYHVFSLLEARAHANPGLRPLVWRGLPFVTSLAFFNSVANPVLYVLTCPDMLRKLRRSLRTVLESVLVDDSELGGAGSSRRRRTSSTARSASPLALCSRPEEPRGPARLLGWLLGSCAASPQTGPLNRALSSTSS
How it was run: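 Whole-cell binding on 293 cells stably transfected with hCRTH2. [3H]-PGD2 incubated with cells plus increasing compound concentrations in binding buffer containing 0.5% BSA. Cells washed, bound label counted by scintillation, and the concentration giving 50% inhibition of binding taken as IC50. Means of three experiments.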

[2] = biological target: T1, Prostaglandin D2 receptor 2; test: Displacement of [3H]PGD2 from human CRTH2 receptor expressed in 293 cells by scintillation counting in presence of 50% human plasma; type: cell-based, HEK293
How it was run: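 Whole-cell binding on 293 cells stably transfected with hCRTH2, run in binding buffer containing 50% human plasma. [3H]-PGD2 incubated with cells and rising compound concentrations. After washing, cell-bound label measured by scintillation counting, and IC50 taken as the concentration halving binding. Means of three experiments.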

[3] = system: Eosinophil; test: Inhibition of PGD2-induced human eosinophil shape change by flow cytometry; type: functional, cell-based
How it was run: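 Enriched human eosinophils at 10^6 cells/mL in PBS with Ca2+/Mg2+, 0.1% BSA, 10 mM Hepes, 10 mM glucose. Antagonist or vehicle (0.05% DMSO) applied 10 min at room temperature, then 10 nM PGD2 for 10 min at 37 °C. Response expressed as % of maximal PGD2 response. Means of two experiments.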

[4] = biological target: T2, Prostaglandin D2 receptor (Homo sapiens, UniProt Q13258); test: Displacement of [3H]PGD2 from human DP receptor expressed in 293 cells by scintillation counting in presence of 0.5% BSA; type: cell-based, HEK293
T2 sequence (Q13258 whole entry): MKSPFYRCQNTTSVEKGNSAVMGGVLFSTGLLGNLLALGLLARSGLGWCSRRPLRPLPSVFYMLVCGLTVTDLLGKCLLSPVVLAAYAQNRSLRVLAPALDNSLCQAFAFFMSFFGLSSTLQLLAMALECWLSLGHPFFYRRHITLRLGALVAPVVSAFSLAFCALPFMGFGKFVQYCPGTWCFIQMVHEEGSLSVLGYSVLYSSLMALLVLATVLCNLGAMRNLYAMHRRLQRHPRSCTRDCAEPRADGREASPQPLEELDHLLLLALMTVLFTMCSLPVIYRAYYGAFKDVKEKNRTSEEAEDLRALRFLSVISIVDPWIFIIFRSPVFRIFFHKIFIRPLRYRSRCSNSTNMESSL
How it was run: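 hDP binding on stably transfected 293 cells. [3H]-PGD2 incubated with 293(hDP) cells and increasing compound concentrations in buffer with 0.5% BSA. After washing, remaining bound radioligand counted by scintillation, and IC50 read as the concentration giving 50% inhibition. Means of three experiments.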

## C[C@@H]1C[C@H](N(C(=O)CCC(=O)O)c2ccccc2)c2ccccc2N1C(=O)c1ccccc1
[1]
  IC50: 400 nM
[2]
  IC50: 39 nM

## CC1CC(N(C(=O)/C=C/C(=O)O)c2ccccc2)c2ccccc2N1C(=O)c1ccccc1 (racemic)
[1]
  IC50: 2280 nM

## CC(=O)N(c1ccccc1)C1CC(C)N(Cc2ccccc2)c2ccccc21 (racemic)
[1]
  IC50: 200 nM

## CC(=O)N(c1ccccc1)C1CC(C)N(C(=O)c2ccc(Oc3ccccc3)cc2)c2ccccc21 (racemic)
[1]
  IC50: 13 nM

## CC(=O)N(c1ccccc1)[C@@H]1C[C@H](C)N(C(=O)c2ccccc2)c2ccccc21 (racemic)
[1]
  IC50: 43 nM
[2]
  IC50: 1050 nM

## CC(=O)N(c1ccccc1)C1CC(C)N(C(=O)c2ccc(C)c(C)c2)c2ccccc21 (racemic)
[1]
  IC50: 92 nM

## CC(=O)N(c1ccccc1)C1CC(C)N(C(=O)c2ccc(C(C)(C)C)cc2)c2ccccc21 (racemic)
[1]
  IC50: 34 nM

## CC1CC(N(C(=O)CCC(=O)O)c2ccccc2)c2ccccc2N1C(=O)c1ccccc1 (racemic)
[1]
  IC50: 5 nM
[2]
  IC50: 28 nM

## CC(=O)N(c1ccccc1)C1CC(C)N(C(=O)Cc2ccccc2)c2ccccc21 (racemic)
[1]
  IC50: 1750 nM

## CC(=O)N(c1ccccc1)[C@H]1C[C@H](C)N(C(=O)c2ccccc2)c2ccccc21 (racemic)
[1]
  IC50: > 10000 nM

## CC1CC(Nc2ccccc2)c2ccccc2N1C(=O)c1ccccc1 (racemic)
[1]
  IC50: > 50000 nM

## CC1CC(N(C(=O)CCCC(=O)O)c2ccccc2)c2ccccc2N1C(=O)c1ccccc1 (racemic)
[1]
  IC50: 22 nM

## CC(=O)N(Cc1ccccc1)C1CC(C)N(C(=O)c2ccccc2)c2ccccc21 (racemic)
[1]
  IC50: 430 nM

## CCCCC(=O)N(c1ccccc1)C1CC(C)N(C(=O)c2ccccc2)c2ccccc21 (racemic)
[1]
  IC50: 64 nM

## CC1CC(N(C(=O)CCC(=O)ON)c2ccccc2)c2ccccc2N1C(=O)c1ccccc1 (racemic)
[1]
  IC50: 29 nM

## CC(=O)N(c1ccccc1)[C@@H]1C[C@H](C)N(C(=O)c2ccccc2)c2ccccc21
[1]
  IC50: 17 nM
[2]
  IC50: 440 nM
[3]
  IC50: 141 nM
[4]
  IC50: > 10000 nM

## CCN(C(C)=O)C1CC(C)N(C(=O)c2ccccc2)c2ccccc21 (racemic)
[1]
  IC50: 250 nM

## CC(=O)N(c1ccccc1)C1CC(C)N(C(=O)c2ccc(Cl)cc2)c2ccccc21 (racemic)
[1]
  IC50: 93 nM

## CC1CC(N(c2ccccc2)S(=O)(=O)c2ccccc2)c2ccccc2N1C(=O)c1ccccc1 (racemic)
[1]
  IC50: 5500 nM

## CC(=O)N(c1ccccc1)C1CC(C)Nc2ccccc21 (racemic)
[1]
  IC50: > 50000 nM

## CC(=O)N(c1ccccc1)C1CC(C)N(C(=O)c2ccc(OC(F)(F)F)cc2)c2ccccc21 (racemic)
[1]
  IC50: 26 nM
[2]
  IC50: > 10000 nM

## CC1CC(N(C(=O)c2ccccc2)c2ccccc2)c2ccccc2N1C(=O)c1ccccc1 (racemic)
[1]
  IC50: 105 nM

## CCN(c1ccccc1)C1CC(C)N(C(=O)c2ccccc2)c2ccccc21 (racemic)
[1]
  IC50: 3170 nM

## CC(=O)N(c1ccccc1)C1CC(C)N(C(=O)c2ccc(C)cc2)c2ccccc21 (racemic)
[1]
  IC50: 41 nM

## CCCCC(=O)N1c2ccccc2C(N(C(C)=O)c2ccccc2)CC1C (racemic)
[1]
  IC50: 1460 nM

## CC(=O)N(c1ccccc1)C1CC(C)N(C(=O)c2cccc(C)c2)c2ccccc21 (racemic)
[1]
  IC50: 74 nM

## COc1ccc(C(=O)N2c3ccccc3C(N(C(C)=O)c3ccccc3)CC2C)cc1 (racemic)
[1]
  IC50: 28 nM
[2]
  IC50: 130 nM

## CC(=O)N(c1ccccc1)C1CC(C)N(S(=O)(=O)c2ccccc2)c2ccccc21 (racemic)
[1]
  IC50: 62000 nM

## CC1CC(N(C(=O)CC(=O)O)c2ccccc2)c2ccccc2N1C(=O)c1ccccc1 (racemic)
[1]
  IC50: 540 nM

## C[C@H]1C[C@@H](N(C(=O)CCC(=O)O)c2ccccc2)c2ccccc2N1C(=O)c1ccccc1
[1]
  IC50: 3 nM
[2]
  IC50: 9 nM
[3]
  IC50: 0.77 nM
[4]
  IC50: > 10000 nM

## CC(=O)N(c1ccccc1)[C@H]1C[C@@H](C)N(C(=O)c2ccccc2)c2ccccc21
[1]
  IC50: 420 nM
[2]
  IC50: > 10000 nM

## CC(=O)N(c1ccccc1)C1CC(C)N(C(=O)/C=C/c2ccccc2)c2ccccc21 (racemic)
[1]
  IC50: 210 nM

## CC(=O)N(c1ccccc1)C1CC(C)N(C(=O)OCc2ccccc2)c2ccccc21 (racemic)
[1]
  IC50: 910 nM

## CC(=O)NC1CC(C)N(C(=O)c2ccccc2)c2ccccc21 (racemic)
[1]
  IC50: 3620 nM

## CC1CC(N(C(=O)c2cccc(C(=O)O)c2)c2ccccc2)c2ccccc2N1C(=O)c1ccccc1 (racemic)
[1]
  IC50: 40300 nM

## CC(=O)N(c1ccccc1)C1CC(C)N(C(=O)c2ccccc2C)c2ccccc21 (racemic)
[1]
  IC50: 1420 nM
